What was measured:
[1] = target: T1, Voltage-gated L-type calcium channel (Rattus norvegicus, UniProt P22002+Q02485+P27732); test: Inhibition of L-type calcium channel in endothelium-denuded Wistar rat aorta rings assessed as relaxation of 60 mM K+-induced contraction; settings: for inhibition (INH): rat
[2] = target: T1, Voltage-gated L-type calcium channel; test: Inhibition of L-type calcium channel in endothelium-denuded Wistar rat aorta rings assessed as relaxation of 30 mM K+-induced contraction
In short: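 Endothelium-denuded rat aorta rings, isometric tension, equilibrated 60 min in PSS gassed with 95% O2/5% CO2 (pH 7.4). Contracted with 0.3 μM phenylephrine, or 30 or 60 mM K+ (KCl replacing NaCl).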

[3] = target: T1, Voltage-gated L-type calcium channel; test: Inhibition of L-type calcium channel in endothelium-denuded Wistar rat aorta rings assessed as relaxation of phenylephrine-induced contraction; settings: for inhibition (INH): rat
[4] = target: T1, Voltage-gated L-type calcium channel; test: Inhibition of L-type calcium channel in endothelium-denuded Wistar rat aorta rings depolarized with 60 mM K+ solution assessed as relaxation of Ca2+-induced contraction
In short: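 Endothelium-denuded rings stimulated with 60 mM K+ for 15 min, then washed 90 min in Ca2+-free PSS with 1 mM EGTA, and stores emptied with 0.3 μM phenylephrine. Depolarized in Ca2+-free 60 mM K+ PSS, then cumulative Ca2+ (0.03−3 mM). Test substance or vehicle present 30 min before and throughout.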

[5] = target: T1, Voltage-gated L-type calcium channel; test: Inhibition of L-type calcium channel in endothelium-denuded Wistar rat aorta rings depolarized with 60 mM K+ solution assessed as relaxation of Ca2+-induced contraction at 12 and 40 uM in presence of 10 nM calcium channel agonist (S)-(-)Bay K 8644
In short: (§1)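 Following the cumulative Ca2+ (0.03−3 mM) curve in endothelium-denuded rings depolarized with Ca2+-free 60 mM K+ PSS, with compound or vehicle present from 30 min beforehand, 10 nM (S)-(−)-Bay K 8644 was added after the last Ca2+ addition. Tone expressed as % of the response to 60 mM K+; mean ± SE, n = 4−17.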

[6] = target: T1, Voltage-gated L-type calcium channel; test: Inhibition of L-type calcium channel in Wistar rat aorta rings assessed as relaxation of phenylephrine-induced contraction in Ca2+ free medium
In short: (§2)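 Rings in Ca2+-free PSS with 1 mM EGTA for 15 min, then 30 min incubation with vehicle or alkaloid. Contraction to 10 μM phenylephrine reflects sarcoplasmic reticulum Ca2+ release; 3.5 mM Ca2+ is then re-added with phenylephrine still present to index Ca2+ influx. Washed 45 min and repeated at a higher concentration. Expressed as % of 0.3 μM phenylephrine contraction in PSS.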

[7] = target: T1, Voltage-gated L-type calcium channel; test: Inhibition of L-type calcium channel in Wistar rat tail artery myocytes assessed as reduction in L-type Ba(2+) current at Vh of -50 mV; settings: for inhibition (INH): rat
[8] = target: T1, Voltage-gated L-type calcium channel; test: Inhibition of L-type calcium channel in endothelium-intact Wistar rat aorta rings assessed as relaxation of 0.3 uM phenylephrine-induced contraction
[9] = target: T1, Voltage-gated L-type calcium channel; test: Inhibition of L-type calcium channel in endothelium-denuded Wistar rat aorta rings depolarized with 60 mM K+ solution assessed as relaxation of Ca2+-induced contraction at 43 and 128 uM in presence of 10 nM calcium channel agonist (S)-(-)Bay K 8644; in short: as §1
[10] = target: T1, Voltage-gated L-type calcium channel; test: Inhibition of L-type calcium channel in Wistar rat aorta rings assessed as relaxation of phenylephrine-induced contraction in Ca2+ restored medium; in short: as §2

Structure (SMILES)	pIC50 [1]	inhibition (INH) [1]	pIC50 [2]	pIC50 [3]	inhibition (INH) [3]	inhibition (INH) [4]	inhibition (INH) [5]	inhibition (INH) [6]	IC50 [7] [µM]	inhibition (INH) [7]	pIC50 [8]	inhibition (INH) [9]	inhibition (INH) [10]	inhibition (INH) ([8]; rat)
CSC(=O)N(C)CCc1c[nH]c2ccccc12	4.8	Dose-dependent effect	4.5	4.7	Dose-dependent effect	Dose-dependent effect	Not Active	Not Active	251	Dose-dependent effect	4.4			
CSC(=O)NCCc1c[nH]c2ccccc12	4.1	Dose-dependent effect	3.9	4.3	Dose-dependent effect	Dose-dependent effect		Not Active			4.2	Not Active	Active	
COc1ccc(CCN(C)CCCC(C#N)(c2ccc(OC)c(OC)c2)C(C)C)cc1OC (stereo not given)		Dose-dependent effect			Dose-dependent effect					Dose-dependent effect				Dose-dependent effect
